Screens as filed in PubChem.
This is a sample that favours compounds with a hit; in the whole collection about 1.9% have one here.
bCat nuc transl – alters nuclear translocation of beta-catenin in HeLa cells. immunofluorescence imaging. nuclear translocation activity, % at 5 µM. actives 0.3% (n = 190,000);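 active = nuclear translocation activity above 50% at 5 µM, with a well cell count of 50 or more; inconclusive = wells under 50 cells across six images, flagged as toxic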;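 also: per-cell ratio of nuclear to cytoplasmic median beta-catenin stain intensity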
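Assay system: human HeLa cells, native beta-catenin; doses: 5 µM primary, 0.02–20 µM confirmation; incubation: compound treatment 24 h, 37°C, 5% CO2; technique: fluorescence imaging of beta-catenin antibody stain plus DAPI; measure: % activation, nuclear-to-cytoplasmic median beta-catenin signal ratio per cell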
Autophagy mod – autophagy modulation, high-content screen. MEF GFP-LC3 puncta imaging; test concentration mostly 10 µM. calls only at 10 µM (by protocol). actives 0.98% (n = 190,000). AID 463193;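 active = percentage of spot-positive cells more than 3 SD above its plate mean, without a fluorescence outlier flag or 80% toxicity; inconclusive = no clear call, values can overlap the other calls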
Insulin prom up – MIN6 insulin promoter up-regulation | actives 0.3% (n = 190,000) | MIN6 insulin promoter-GFP reporter, high-content imaging; active compounds read high | z-score at 5 µM | AID 1625;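 active = z-score above 3 at 5 µM with at least 500 cells counted in the well; inconclusive = wells under 500 cells, flagged as cytotoxic or low count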
MT stabilize HCS – stabilizes microtubules in HeLa cells; % tubulin-high responders, % at 10 µM; AID 2205; actives 0.83% (n = 200,000); HeLa tubulin immunostaining HCS, 24 h; share of cells brighter than vehicle mean+2SD;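 active = plate Z-score above 3 for both tubulin-high and condensed-nucleus cell shares, with cell loss under 80%, at 10 µM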;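 also: anti alpha tubulin signal scored within the nucleus-defined area of each cell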
A number is an active result.

`C/C(=N\NC(=S)Nc1ccccc1)c1c(O)n(C)c(=O)n(C)c1=O` gave bCat nuc transl inactive, Autophagy mod active, Insulin prom up inactive and MT stabilize HCS inactive.
Screening Cc1cc2c(s1)NC(=O)CN=C2c1cccs1 returned bCat nuc transl inactive, Autophagy mod inactive, Insulin prom up inactive and MT stabilize HCS inactive.
O=P(Nc1ccccc1)(Nc1ccccc1)Oc1ccc(Cl)cc1 was read as bCat nuc transl inactive, Autophagy mod inactive, Insulin prom up inactive and MT stabilize HCS inactive.
For NC(N)=N/N=C/c1cn(-c2ccccc2)nc1-c1cccs1 the results were bCat nuc transl inactive, Autophagy mod active, Insulin prom up inactive and MT stabilize HCS inactive.
Brc1ccc2c(c1)C(OC1CN3CCC1CC3)c1ccccc1CS2 (stereo not drawn) was read as bCat nuc transl inactive, Autophagy mod inactive, Insulin prom up inactive and MT stabilize HCS inactive.
Screening COc1cccc(NP(=O)(Oc2ccc(Cl)cc2)Oc2ccc(Cl)cc2)c1 returned bCat nuc transl 90, Autophagy mod inactive, Insulin prom up inactive and MT stabilize HCS inactive.
`O=c1[nH]c(=O)n(-c2ccccc2)c(O)c1/C=C1/C(c2ccccc2)=Nc2ccccc21` gave bCat nuc transl 80, Autophagy mod inactive, Insulin prom up inactive and MT stabilize HCS 31.
For COCCNCCOc1ccc(C(C)(C)c2ccccc2)cc1 the results were bCat nuc transl inactive, Autophagy mod inactive, Insulin prom up inactive and MT stabilize HCS inactive.
Screening N#CCCn1cc(C(=O)Nc2ccc(F)cc2)c(-c2ccc([N+](=O)[O-])cc2)n1 returned bCat nuc transl inactive, Autophagy mod inactive, Insulin prom up inactive and MT stabilize HCS inactive.
CCCCn1c(O)c(C(CC)=NC(C)c2ccccc2)c(=O)[nH]c1=O (stereo not drawn) was read as Autophagy mod inactive and MT stabilize HCS 47.
`Cc1cc(=O)[nH]c(SCc2nc3ccccc3c(=O)n2-c2ccccc2C)n1` gave bCat nuc transl inactive, Autophagy mod active, Insulin prom up inactive and MT stabilize HCS inactive.
`O=C1CN=C(c2cccs2)c2c(sc3c2CCCC3)N1` gave bCat nuc transl inactive, Autophagy mod inactive, Insulin prom up inactive and MT stabilize HCS 54.
Cc1cccn2c(=O)c3cc(C(=O)N4CCC5(CC4)OCCO5)n(C)c3nc12 was read as bCat nuc transl inactive, Autophagy mod inactive, Insulin prom up inactive and MT stabilize HCS 34.
CCCCc1ccc2[nH]cc(CCN)c2c1 was read as bCat nuc transl inactive, Autophagy mod inactive, Insulin prom up 3.1 and MT stabilize HCS inactive.
Screening COc1ccc(C(=O)c2nc3ccccc3n2C(C)C)cc1 returned bCat nuc transl inactive, Autophagy mod inactive, Insulin prom up inactive and MT stabilize HCS inactive.
c1ccc2c(N3CCNCC3)nsc2c1 was read as bCat nuc transl inactive, Autophagy mod inactive, Insulin prom up 3.1 and MT stabilize HCS inactive.
COc1cccc(OC)c1C1=NCC(=O)Nc2c1oc1ccc(Br)cc21 was read as bCat nuc transl inactive, Autophagy mod active, Insulin prom up inactive and MT stabilize HCS 14.
O=C(Nc1ccc(Cl)cc1)Nc1nccs1 was read as bCat nuc transl inactive, Autophagy mod inactive, Insulin prom up inactive and MT stabilize HCS 46.
Cc1ccc(/C=C2\C(=O)NC(=S)N(c3ccccc3F)C2=O)s1 was read as bCat nuc transl inactive, Autophagy mod inactive, Insulin prom up inactive and MT stabilize HCS 33.
Screening CCn1nc(/C=C/c2ccccc2)nc2c(=O)n(C)c(=O)nc1-2 returned bCat nuc transl inactive, Autophagy mod inactive, Insulin prom up inactive and MT stabilize HCS 28.
O=c1[nH]c(=O)n(Cc2ccccc2Cl)c(O)c1/C=C1/C=CC=N1 was read as bCat nuc transl inactive, Autophagy mod inactive, Insulin prom up inactive and MT stabilize HCS 29.
Screening Cc1ccc(/C=C2\C(=O)NC(=S)N(c3ccc(F)cc3)C2=O)s1 returned bCat nuc transl inactive, Autophagy mod inactive and MT stabilize HCS inactive.
Screening O=C1CN=C(c2ccccc2)c2oc3ccc(Br)cc3c2N1 returned bCat nuc transl inactive, Autophagy mod inactive, Insulin prom up inactive and MT stabilize HCS inactive.
`CC(=O)OC(C)(C)/C=C/C(=O)[C@](C)(O)[C@H]1[C@H](O)C[C@@]2(C)[C@@H]3CC=C4[C@H](C[C@H](O)C(=O)C4(C)C)[C@]3(C)C(=O)C[C@]12C` gave Autophagy mod inconclusive, Insulin prom up inactive and MT stabilize HCS 40.
Cc1nn(Cc2c(Cl)cccc2Cl)c(Cl)c1C(=O)O was read as bCat nuc transl inactive, Autophagy mod inactive, Insulin prom up inactive and MT stabilize HCS inactive.
CC(=O)Nc1cc(C(=O)N2CCC3(CC2)OCCO3)ccc1Sc1ccc(F)cc1 was read as bCat nuc transl inactive, Autophagy mod inactive, Insulin prom up inactive and MT stabilize HCS inactive.
CCCCn1c(O)c(C(CC)=Nc2ccc(OC)cc2OC)c(=O)[nH]c1=O was read as bCat nuc transl inactive, Autophagy mod inactive, Insulin prom up inactive and MT stabilize HCS 29.
For c1ccc(-c2ccc(-c3n(-c4ccccn4)c4ccccc4[n+]3-c3ccccn3)cc2)cc1 the results were bCat nuc transl inactive, Autophagy mod active, Insulin prom up inactive and MT stabilize HCS inactive.
For COC(=O)C1=Nc2ccccc2/C1=C\c1c(O)n(-c2ccc(Br)cc2)c(=O)[nH]c1=O the results were bCat nuc transl inactive, Autophagy mod inactive, Insulin prom up inactive and MT stabilize HCS inactive.
`O=C(c1ccccc1)C1CCCN(Cc2nc(-c3cnccn3)no2)C1` (stereo not drawn) gave bCat nuc transl inactive, Autophagy mod active, Insulin prom up inactive and MT stabilize HCS inactive.
Screening CCCCn1c(O)c(C(CC)=Nc2ccc(OCC)cc2)c(=O)[nH]c1=O returned bCat nuc transl inactive, Autophagy mod inactive, Insulin prom up inactive and MT stabilize HCS inactive.
For C[C@@H]1CC2(CCCC[N+]2(C)C)C[C@H]1C the results were bCat nuc transl inactive, Autophagy mod inactive and MT stabilize HCS inactive.
`CCOc1ccc(-n2c(O)c(C=NCCCn3ccnc3)c(=O)[nH]c2=O)cc1` gave bCat nuc transl inactive, Autophagy mod inactive, Insulin prom up inactive and MT stabilize HCS inactive.
`Cc1ccc(NP(=O)(Oc2ccccc2F)Oc2ccccc2F)cc1C` gave bCat nuc transl inactive, Autophagy mod inactive, Insulin prom up inactive and MT stabilize HCS inactive.
`CC(=O)NNC(=O)CN1C(=O)CN=C(c2ccccc2)c2cc(Br)ccc21` gave bCat nuc transl inactive, Autophagy mod inactive, Insulin prom up inactive and MT stabilize HCS inactive.
COc1ccc(-n2cnc3cc(C(=O)N4CCC5(CC4)OCCO5)ccc32)cc1 was read as bCat nuc transl inactive, Autophagy mod inactive, Insulin prom up inactive and MT stabilize HCS 13.
c1ccc2oc(N3CCNCC3)nc2c1 was read as bCat nuc transl inactive, Autophagy mod inactive, Insulin prom up inactive and MT stabilize HCS inactive.
`CCC(=NCc1cc(OC)cc(OC)c1)c1c(O)n(C)c(=O)n(C)c1=O` gave bCat nuc transl inactive, Autophagy mod inactive, Insulin prom up inactive and MT stabilize HCS inactive.
`COc1ccccc1OP(=O)(Nc1cccnc1)Oc1ccccc1OC` gave bCat nuc transl inactive, Autophagy mod active, Insulin prom up inactive and MT stabilize HCS inactive.
